From ChEMBL document CHEMBL1157667, “Synthesis of glycyrrhetinic acid derivatives for the treatment of metabolic diseases” (Bioorg Med Chem, 2010)

target: 11-beta-hydroxysteroid dehydrogenase 1 (Rattus norvegicus, UniProt P16232); test: Inhibition of 11beta-HSD1 in rat liver assessed as cortisone level; format: tissue-based
Sequence (P16232 whole entry): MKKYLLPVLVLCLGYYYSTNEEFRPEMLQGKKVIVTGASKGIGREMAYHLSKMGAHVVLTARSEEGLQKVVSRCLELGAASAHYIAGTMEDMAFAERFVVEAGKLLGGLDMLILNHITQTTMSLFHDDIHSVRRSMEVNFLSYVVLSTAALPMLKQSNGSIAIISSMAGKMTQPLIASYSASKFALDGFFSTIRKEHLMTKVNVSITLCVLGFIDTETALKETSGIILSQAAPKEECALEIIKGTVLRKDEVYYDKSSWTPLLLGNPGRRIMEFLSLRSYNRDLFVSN

Row | Structure (SMILES) | IC50
1 | CC1(C)[C@@H](O)CC[C@]2(C)[C@H]3C(=O)C=C4[C@@H]5C[C@@](C)(C(=O)O)CC[C@]5(C)CC[C@@]4(C)[C@]3(C)CC[C@@H]12 (stereo in doubt; 1) [ENOXOLONE] | 90 nM

target: 11-beta-hydroxysteroid dehydrogenase 1 (Homo sapiens) (UniProt P28845); test: Inhibition of human recombinant 11beta-HSD1 expressed in HEK293 cells assessed as conversion of [1,2-3H]cortisone to cortisol at 1 uM after 10 mins by scintillation counting; format: cell-based
Procedure, shortened: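 Lysates of HEK-293 cells (no endogenous 11β-HSD) expressing recombinant human 11β-HSD1. Reduction of [1,2-3H]cortisone to cortisol was run for 10 min at 37 °C with 200 nM cortisone (final) and NADPH as cofactor; solvent ≤0.1%. Reactions were stopped with methanol containing 2 mM unlabeled cortisone and cortisol. Steroids were separated by TLC and counted by scintillation. Three independent experiments.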

11-beta-hydroxysteroid dehydrogenase 1 (Homo sapiens), sequence (P28845 whole entry, looked up): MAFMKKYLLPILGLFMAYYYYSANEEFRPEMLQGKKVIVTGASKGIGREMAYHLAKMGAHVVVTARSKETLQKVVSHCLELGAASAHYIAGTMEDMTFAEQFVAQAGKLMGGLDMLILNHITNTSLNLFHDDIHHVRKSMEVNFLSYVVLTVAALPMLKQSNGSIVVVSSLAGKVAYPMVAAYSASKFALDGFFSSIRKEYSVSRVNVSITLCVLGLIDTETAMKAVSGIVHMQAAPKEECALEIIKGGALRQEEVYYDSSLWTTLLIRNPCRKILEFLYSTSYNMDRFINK

Row | inhibition | Structure (SMILES)
2 | 49.7% | CC1(C)[C@@H](O)CC[C@]2(C)[C@H]3C(=O)C=C4[C@@H]5C[C@@](C)(C(=O)O)CC[C@]5(C)CC[C@@]4(C)[C@]3(C)CC[C@@H]12 (stereo in doubt; 23)
3 | 86% | CC1(C)[C@@H](OP(=O)(O)O)CC[C@]2(C)[C@H]3C(=O)C=C4[C@@H]5C[C@@](C)(C(=O)O)CC[C@]5(C)CC[C@@]4(C)[C@]3(C)CC[C@@H]12
4 | 97.4% | CC1(C)[C@H](O)CC[C@]2(C)[C@H]3C(=O)C=C4[C@@H]5C[C@@](C)(C(=O)O)CC[C@]5(C)CC[C@@]4(C)[C@]3(C)CC[C@@H]12
5 | 19.5% | CC1(C)[C@@H](O)CC[C@]2(C)[C@H]3C(=O)C=C4[C@@H]5C[C@@](C)(C(=O)N6CCC(C(=O)O)CC6)CC[C@]5(C)CC[C@@]4(C)[C@]3(C)CC[C@@H]12
6 | 90.9% | CC(=O)O[C@H]1CC[C@]2(C)[C@H]3C(=O)C=C4[C@@H]5C[C@@](C)(C(=O)NN)CC[C@]5(C)CC[C@@]4(C)[C@]3(C)CC[C@H]2C1(C)C
7 | 10.1% | C#CCNC(=O)[C@@]1(C)CC[C@]2(C)CC[C@]3(C)C(=CC(=O)[C@@H]4[C@@]5(C)CC[C@H](O)C(C)(C)[C@@H]5CC[C@]43C)[C@@H]2C1
8 | 2.9% | CC1(C)[C@@H](O)CC[C@]2(C)[C@H]3C(=O)C=C4[C@@H]5C[C@@](C)(C(=O)NCCO)CC[C@]5(C)CC[C@@]4(C)[C@]3(C)CC[C@@H]12
9 | 6.2% | C=CCNC(=O)[C@@]1(C)CC[C@]2(C)CC[C@]3(C)C(=CC(=O)[C@@H]4[C@@]5(C)CC[C@H](O)C(C)(C)[C@@H]5CC[C@]43C)[C@@H]2C1

The next lines start with the molecule.

Row | Structure (SMILES) | inhibition
10 | CC1(C)[C@@H](O[C@H]2O[C@H](C(=O)O)[C@@H](O)[C@H](O)[C@H]2O[C@@H]2O[C@H](C(=O)O)[C@@H](O)[C@H](O)[C@H]2O)CC[C@]2(C)[C@H]3C(=O)C=C4[C@@H]5C[C@@](C)(C(=O)O)CC[C@]5(C)CC[C@@]4(C)[C@]3(C)CC[C@@H]12 | 63.2%
11 | CCNC(=O)N(CCCN(C)C)C(=O)[C@@]1(C)CC[C@]2(C)CC[C@]3(C)C(=CC(=O)[C@@H]4[C@@]5(C)CC[C@H](O)C(C)(C)[C@@H]5CC[C@]43C)[C@@H]2C1 | 32.5%
12 | CON=C1CC[C@]2(C)[C@H]3C(=O)C=C4[C@@H]5C[C@@](C)(C(=O)O)CC[C@]5(C)CC[C@@]4(C)[C@]3(C)CC[C@H]2C1(C)C | 63.2%
13 | CN(C)CCNC(=O)[C@@]1(C)CC[C@]2(C)CC[C@]3(C)C(=CC(=O)[C@@H]4[C@@]5(C)CC[C@H](O)C(C)(C)[C@@H]5CC[C@]43C)[C@@H]2C1 | 36%
14 | CC1(C)[C@@H](OC(=O)CCC(=O)O)CC[C@]2(C)[C@H]3C(=O)C=C4[C@@H]5C[C@@](C)(C(=O)O)CC[C@]5(C)CC[C@@]4(C)[C@]3(C)CC[C@@H]12 | 87.7%
15 | CC1(C)[C@@H](O)CC[C@]2(C)[C@H]3C(=O)C=C4[C@@H]5C[C@@](C)(C(=O)O)CC[C@]5(C)CC[C@@]4(C)[C@]3(C)CC[C@@H]12 (stereo in doubt; 1) | 91.2%
16 | CC1(C)C(=O)CC[C@]2(C)[C@H]3C(=O)C=C4[C@@H]5C[C@@](C)(C(=O)O)CC[C@]5(C)CC[C@@]4(C)[C@]3(C)CC[C@@H]12 | 63.8%
17 | CC(=O)O[C@H]1CC[C@]2(C)[C@H]3C(=O)C=C4[C@@H]5C[C@@](C)(C(=O)O)CC[C@]5(C)CC[C@@]4(C)[C@]3(C)CC[C@H]2C1(C)C | 47.1%
18 | CC1(C)[C@@H](O)CC[C@]2(C)[C@H]3C(=O)C=C4[C@@H]5C[C@@](C)(C(=O)NCC(=O)O)CC[C@]5(C)CC[C@@]4(C)[C@]3(C)CC[C@@H]12 | 2.7%
19 | CC(=O)O[C@H]1CC[C@]2(C)[C@H]3C(=O)C=C4[C@@H]5C[C@@](C)(C=NO)CC[C@]5(C)CC[C@@]4(C)[C@]3(C)CC[C@H]2C1(C)C | 43.3%
